The test system of data set [1] is Striatum. Put plainly: In vivo binding affinity to human CB2 receptor D80N mutant expressed in Fisher rat […] at 37 MBq, iv after up to 60 mins by microPET study. The format is functional, organism-based. Particulars: 37 M, tested as the 18F-labelled form.
In data set [2] the target is T1, Cannabinoid receptor 2 (Homo sapiens, UniProt P34972). Briefly: Inverse agonist activity at human CB2 receptor expressed in CHO cells assessed as effect on [35S]-GTPgammaS binding after 1 hrs by beta counting relative to control. The format is functional, cell-based. The settings on record: tested as the 18F-labelled form. A general note: Binding of GTPγS marks nucleotide exchange on a G protein.
T1 sequence (P34972 whole entry): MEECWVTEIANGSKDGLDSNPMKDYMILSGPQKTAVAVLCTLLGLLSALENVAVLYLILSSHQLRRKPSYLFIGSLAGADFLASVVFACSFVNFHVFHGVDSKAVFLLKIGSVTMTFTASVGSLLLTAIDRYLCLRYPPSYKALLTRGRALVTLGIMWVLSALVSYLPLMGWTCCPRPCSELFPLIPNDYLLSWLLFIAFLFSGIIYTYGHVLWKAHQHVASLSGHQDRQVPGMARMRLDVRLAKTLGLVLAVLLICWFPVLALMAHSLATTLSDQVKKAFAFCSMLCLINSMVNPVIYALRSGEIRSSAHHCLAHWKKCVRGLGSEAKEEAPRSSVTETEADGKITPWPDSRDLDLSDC

Data set [3] concerns Spleen. Put plainly: Biodistribution in NMRI mouse spleen at 6 MBq/ml, iv after 60 mins by gamma counting. The format is ADME, organism-based. The settings on record: in vivo, 1 h. The essentials:
(§1)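 Tracer formulated in saline at about 6 MBq/ml (diluted HPLC-purified product); 100 µl given into a tail vein. Mice killed by decapitation at 2 or 60 min p.i.; organs, body parts and blood dissected, weighed and gamma-counted. Values as %ID (cpm in organ/total cpm recovered), %ID/g, or SUV. Total blood mass taken as 7% of body mass. Mean SD, n = 4 per time point.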

Data set [4] has as its system Heart. Put plainly: Biodistribution in NMRI mouse heart at 6 MBq/ml, iv after 2 mins by gamma counting. The settings on record: in vivo. The format is ADME, organism-based. The essentials: as §1
Data set [5] has as its system Kidney. Briefly: Biodistribution in NMRI mouse kidney at 6 MBq/ml, iv after 60 mins by gamma counting. The format is ADME, organism-based. Particulars: in vivo, 1 h. The essentials: as §1
Data set [6] has as its system Brain. Briefly: Biodistribution in NMRI mouse brain at 6 MBq/ml, iv after 2 mins by gamma counting. The format is ADME, organism-based. The settings on record: in vivo. The method in brief:
as §1

The subject of data set [7] is Brain. Briefly: Biodistribution in NMRI mouse brain at 6 MBq/ml, iv after 60 mins by gamma counting. The format is ADME, organism-based. Particulars: in vivo, 1 h. The method in brief: as §1
The test system of data set [8] is Intestine. Put plainly: Biodistribution in NMRI mouse intestine at 6 MBq/ml, iv after 60 mins by gamma counting. The format is ADME, organism-based. Particulars: in vivo, 1 h. The essentials:
as §1

The target in data set [9] is T1, Cannabinoid receptor 2. Put plainly: Displacement of [3H]-CP55940 from human CB2 receptor expressed in CHO cells after 1 hrs by beta counting. The format is cell-based. For orientation: Displacement assays read how much labelled ligand stays bound in the presence of the test substance.
Data set [10] concerns Intestine. Briefly: Biodistribution in NMRI mouse intestine at 6 MBq/ml, iv after 2 mins by gamma counting. The format is ADME, organism-based. Particulars: in vivo. The method in brief: as §1
Data set [11] in a line: Metabolic stability in NMRI mouse brain at 6 MBq/ml, iv after 10 mins by HPLC analysis. The format is ADME, organism-based. The settings on record: read-out: Stability. The essentials: (§2)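 Normal NMRI mice were given the tracer IV, and plasma and brain were sampled at 2, 10 or 30 min. The percentage of intact tracer was measured by reversed-phase HPLC with 0.05 M ammonium acetate pH 6.9/acetonitrile eluent, 30/70 for plasma and 40/60 for brain, at 1 ml/min.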

The nature of data set [12]: Octanol-phosphate buffer partition coefficient, log D of the compound at pH 7.4. The format is physicochemical. The essentials: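 Radiolabelled tracer partitioned between 1-octanol and 0.025 M phosphate buffer pH 7.4; log D from distribution of radioactivity.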
Data set [13] concerns Spleen. Put plainly: Biodistribution in NMRI mouse spleen at 6 MBq/ml, iv after 2 mins by gamma counting. The format is ADME, organism-based. The settings on record: in vivo. The essentials: as §1
Data set [14] concerns Stomach. Put plainly: Biodistribution in NMRI mouse stomach at 6 MBq/ml, iv after 2 mins by gamma counting. The format is ADME, organism-based. Particulars: in vivo. The essentials: as §1
Data set [15] deals with Pancreas. Put plainly: Biodistribution in NMRI mouse pancreas at 6 MBq/ml, iv after 2 mins by gamma counting. The format is ADME, organism-based. Particulars: in vivo. The method in brief: as §1
Data set [16] concerns Blood. Put plainly: Biodistribution in NMRI mouse blood at 6 MBq/ml, iv after 60 mins by gamma counting. The format is ADME, organism-based. The settings on record: in vivo, 1 h. The essentials: as §1
Data set [17] concerns Stomach. Put plainly: Biodistribution in NMRI mouse stomach at 6 MBq/ml, iv after 60 mins by gamma counting. The format is ADME, organism-based. The settings on record: in vivo, 1 h. The method in brief: as §1
In data set [18] the test system is Heart. Briefly: Biodistribution in NMRI mouse heart at 6 MBq/ml, iv after 60 mins by gamma counting. The format is ADME, organism-based. The settings on record: in vivo, 1 h. The essentials:
as §1

Data set [19] deals with Blood. Briefly: Biodistribution in NMRI mouse blood at 6 MBq/ml, iv after 2 mins by gamma counting. The format is ADME, organism-based. Particulars: in vivo. The essentials: as §1
Data set [20] can be described thus: Metabolic stability in NMRI mouse plasma at 6 MBq/ml, iv after 2 mins by HPLC analysis. The format is ADME, organism-based. The settings on record: read-out: Stability. The essentials:
as §2

Data set [21] can be described thus: Metabolic stability in NMRI mouse plasma at 6 MBq/ml, iv after 10 mins by HPLC analysis. The format is ADME, organism-based. Particulars: read-out: Stability. The essentials: as §2
Data set [22] is described as follows: Biodistribution in NMRI mouse urine at 6 MBq/ml, iv after 60 mins by gamma counting. The settings on record: in vivo, 1 h. The format is ADME, organism-based. The method in brief:
as §1

The target of the next data set is Cannabinoid receptor 1 (Homo sapiens, UniProt P21554). Briefly: Displacement of [3H]-SR141716A from human CB1 receptor expressed in CHO cells after 1 hrs by beta counting. The format is cell-based.
Chain of Cannabinoid receptor 1 (P21554 whole entry): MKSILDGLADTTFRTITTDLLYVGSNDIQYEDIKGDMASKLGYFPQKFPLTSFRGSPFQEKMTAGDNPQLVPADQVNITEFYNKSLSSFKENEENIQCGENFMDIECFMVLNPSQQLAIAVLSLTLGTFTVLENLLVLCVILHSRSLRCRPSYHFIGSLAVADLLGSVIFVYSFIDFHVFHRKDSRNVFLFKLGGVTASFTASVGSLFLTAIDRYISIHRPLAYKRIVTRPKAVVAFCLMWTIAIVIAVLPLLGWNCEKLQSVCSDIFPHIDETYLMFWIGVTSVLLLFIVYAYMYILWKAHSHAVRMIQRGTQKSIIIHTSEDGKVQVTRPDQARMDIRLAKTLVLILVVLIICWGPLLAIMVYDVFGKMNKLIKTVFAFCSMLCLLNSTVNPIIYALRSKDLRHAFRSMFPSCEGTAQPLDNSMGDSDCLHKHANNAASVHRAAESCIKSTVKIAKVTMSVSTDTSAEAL
The nature of data set [23]: Metabolic stability in NMRI mouse brain at 6 MBq/ml, iv after 30 mins by HPLC analysis. The format is ADME, organism-based. The settings on record: read-out: Stability. The essentials:
as §2

Data set [24] has as its system Liver. Put plainly: Biodistribution in NMRI mouse liver at 6 MBq/ml, iv after 60 mins by gamma counting. The format is ADME, organism-based. The settings on record: in vivo, 1 h. The essentials: as §1
Data set [25] has as its target T1, Cannabinoid receptor 2. Briefly: Inverse agonist activity at human CB2 receptor expressed in CHO cells assessed as effect on [35S]-GTPgammaS binding after 1 hrs by beta counting. The format is functional, cell-based.
The nature of data set [26]: Biodistribution in NMRI mouse urine at 6 MBq/ml, iv after 2 mins by gamma counting. The format is ADME, organism-based. Particulars: in vivo. The method in brief: as §1
Data set [27] is described as follows: Metabolic stability in NMRI mouse brain at 6 MBq/ml, iv after 2 mins by HPLC analysis. Particulars: read-out: Stability. The format is ADME, organism-based. The essentials:
as §2

Data set [28] deals with Pancreas. Briefly: Biodistribution in NMRI mouse pancreas at 6 MBq/ml, iv after 60 mins by gamma counting. The format is ADME, organism-based. The settings on record: in vivo, 1 h. The essentials: as §1
Data set [29] concerns Kidney. Put plainly: Biodistribution in NMRI mouse kidney at 6 MBq/ml, iv after 2 mins by gamma counting. The format is ADME, organism-based. The settings on record: in vivo. The essentials: as §1
Data set [30] concerns Lung. Briefly: Biodistribution in NMRI mouse lungs at 6 MBq/ml, iv after 2 mins by gamma counting. The format is ADME, organism-based. The settings on record: in vivo. The method in brief:
as §1

In data set [31] the test system is Lung. Briefly: Biodistribution in NMRI mouse lungs at 6 MBq/ml, iv after 60 mins by gamma counting. The format is ADME, organism-based. The settings on record: in vivo, 1 h. The essentials: as §1
Data set [32] concerns Liver. Put plainly: Biodistribution in NMRI mouse liver at 6 MBq/ml, iv after 2 mins by gamma counting. Particulars: in vivo. The format is ADME, organism-based. The method in brief:
as §1

The nature of data set [33]: Metabolic stability in NMRI mouse plasma at 6 MBq/ml, iv after 30 mins by HPLC analysis. The settings on record: read-out: Stability. The format is ADME, organism-based. The method in brief:
as §2

Data set [34] deals with Brain. Put plainly: Biodistribution in Wistar rat brain after 60 mins. Particulars: in vivo, 1 h. The format is ADME, organism-based.
Data set [35] deals with Striatum. Briefly: In vivo binding affinity to human CB2 receptor D80N mutant expressed in Fisher rat right striatum at 37 MBq, iv after 60 mins by microPET study relative to left striatum. The format is functional. The method in brief: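 Normal 8-week-old Fisher rat received stereotactic AAV2/7-eGFP-T2A-hCB2R(D80N) vector in the right striatum and a control eGFP vector in the left striatum. Scanned 34 days later under 3% isoflurane in 2.0 L/min oxygen. Dynamic microPET started immediately after IV injection of about 37 MBq tracer. Images spatially normalized to stereotactic space; striatal time-activity curves from predefined volumes of interest.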

Here are results for three compounds from ChEMBL document CHEMBL1806389, “Synthesis, in vitro and in vivo evaluation of fluorine-18 labelled FE-GW405833 as a PET tracer for type 2 cannabinoid receptor imaging” (Bioorg Med Chem, 2011).

Values joined by “and” are separate entries in the source; they are usually repeats but may differ in a detail not shown here. Identical values can stand only once. Active and inactive are the calls of the source. The rule behind the calls is not given here.

In the case of `Cc1c(CCN2CCOCC2)c2cc(OCCF)ccc2n1C(=O)c1cccc(Cl)c1Cl`, in the data set on Striatum [1], the result was Active. For the same compound, the Emax (in general, the maximal effect, on the per cent scale that the assay sets) at Cannabinoid receptor 2 [2] is -82%.
Consider `Cc1c(CCN2CCOCC2)c2cc(OCC[18F])ccc2n1C(=O)c1cccc(Cl)c1Cl`, for which the SUV is 1.1 in the data set with Spleen [3]; 2.7 in the data set with Heart [4]; 1.2 in the data set with Kidney [5]; 1 in the data set with Brain [6]; 0.6 with Brain [7]; 3.3 in the data set on Spleen [13]. Besides, the SUV with Pancreas [15] worked out at 1.2; with Blood [16], 0.7; with Heart [18], 0.7; in the data set with Blood [19] it was 0.6; with Liver [24], 4; with Pancreas [28] it was 0.8. The SUV in the data set with Kidney [29] worked out at 5.5; in the data set on Lung [30] it was 4.5; in the data set on Lung [31] it was 0.8; in the data set on Liver [32] it was 9.1. In addition, the Drug uptake with Kidney [5] was 2.2 %ID and 3.4 % ID/g; with Brain [6] it was 1.3 %ID and 2.9 % ID/g; in the data set with Brain [7], 0.7 %ID and 1.6 % ID/g; with Intestine [8], 35.7 %ID; in the data set on Intestine [10], 8.9 %ID; in the data set with Stomach [14] it was 1.3 %ID. Besides, the Drug uptake in the data set with Blood [16] was 5 %ID and 2.1 % ID/g; in the data set with Stomach [17] it was 1.8 %ID; in the data set with Blood [19], 4.5 %ID and 1.9 % ID/g; in data set [22] it was 1.4 %ID; with Liver [24] it was 23.7 %ID and 11.4 % ID/g; in data set [26], 0.1 %ID. The Drug uptake was 9.8 %ID and 15.8 % ID/g in the data set on Kidney [29]; 47.4 %ID and 26.3 % ID/g in the data set with Liver [32]. The Ki – broadly, the dissociation constant of the complex between target and ligand, obtained from inhibition or displacement – on Cannabinoid receptor 2 [9] stood at 27 nM; at Cannabinoid receptor 1 it was 10000 nM. The remaining at 10 min is 79% in [11] and 52% in [21]. Further, in data set [12], the logD (commonly the decadic logarithm of the distribution of all forms, ionised or not, between an organic phase and buffer at a given pH) worked out at 2.8. Besides, the remaining at 2 min was 84% in data set [20] and 95% in data set [27]. In addition, the remaining at 0.5 h in [23] worked out at 48%; in [33], 12%. The EC50 – broadly, the concentration that produces a half-maximal response – on Cannabinoid receptor 2 [25] came out at 17.9 nM.
`Cc1c(CCN2CCOCC2)c2cc(O[11CH3])ccc2n1C(=O)c1cccc(Cl)c1Cl` yielded a Drug uptake in the data set with Brain [34] of 0.1 %ID. The Ratio in the data set with Striatum [35] stood at 1.6.
